# In ChEMBL document CHEMBL4689842, “EUbOPEN Chemogenomics Library wave 1” (2021):
# Test system: U2OS
# Assay: Multiplex assay against U2OS
# Assay type: toxicity, cell-based
# Conditions: human
# Outline: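 Compound was added to live cells that had been stained at seeding with Hoechst33342, BioTracker Green Microtubule Cytoskeleton Dye, MitoTracker Red and Annexin V Alexa Fluor 680, and imaging followed on a CQ1 microscope at 37°C and 5% CO2. CellPathfinder machine-learning gating divided cells into Hoechst high-intensity objects or normal cells, normal cells into healthy, pyknosed or fragmented nuclei, and pyknosed cells into mitotic or apoptotic. Tubulin, mitochondrial-mass and membrane-permeability phenotypes are per cents of healthy-nucleus cells.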
# [1] = 12 h, 1 µM, compound concentration 1 uM, replicate 1
# [2] = 12 h, 1 µM, compound concentration 1 uM, replicate 2
# [3] = 12 h, 10 µM, compound concentration 10 uM, replicate 1
# [4] = 12 h, 10 µM, compound concentration 10 uM, replicate 2
# [5] = 24 h, 1 µM, compound concentration 1 uM, replicate 1
# [6] = 24 h, 1 µM, compound concentration 1 uM, replicate 2
# [7] = 24 h, 10 µM, compound concentration 10 uM, replicate 1
# [8] = 24 h, 10 µM, compound concentration 10 uM, replicate 2
# [9] = 48 h, 1 µM, compound concentration 1 uM, replicate 1
# [10] = 48 h, 1 µM, compound concentration 1 uM, replicate 2
# [11] = 48 h, 10 µM, compound concentration 10 uM, replicate 1
# [12] = 48 h, 10 µM, compound concentration 10 uM, replicate 2
structure (smiles),measurement,setting,value
Cc1cc(C)cc(-c2cnc3cc(Cl)c(-c4cccc(O)c4)cc3c2OCCCN)c1,Population Apoptotic (%),[1],36%
same,Population Fragmented Nuclei (%),[1],11%
same,Population Healthy Nuclei (%),[1],75%
same,Population Hoechst High Intensity Objects (%),[1],6%
same,Population Membrane Permeable-Phenotype (%),[1],5%
same,Population Mitochondria Different-Phenotype (%),[1],76%
same,Population Mitotic Cells (%),[1],64%
same,Population Normal (%),[1],93%
same,Population Pyknosed Nuclei (%),[1],12%
same,Population Tubulin-Different-Phenotype (%),[1],88%
same,Total Cell Count,[1],132
same,Population Apoptotic (%),[2],44%
same,Population Healthy Nuclei (%),[2],72%
same,Population Hoechst High Intensity Objects (%),[2],10%
same,Population Membrane Permeable-Phenotype (%),[2],2%
same,Population Mitochondria Different-Phenotype (%),[2],82%
same,Population Mitotic Cells (%),[2],55%
same,Population Normal (%),[2],90%
same,Population Pyknosed Nuclei (%),[2],16%
same,Population Tubulin-Different-Phenotype (%),[2],56%
same,Total Cell Count,[2],68
same,Population Apoptotic (%),[3],90%
same,Population Fragmented Nuclei (%),[3],33%
same,Population Healthy Nuclei (%),[3],1%
same,Population Hoechst High Intensity Objects (%),[3],14%
same,Population Membrane Permeable-Phenotype (%),[3],50%
same,Population Mitochondria Different-Phenotype (%),[3],50%
same,Population Mitotic Cells (%),[3],9%
same,Population Normal (%),[3],85%
same,Population Pyknosed Nuclei (%),[3],64%
same,Population Tubulin-Different-Phenotype (%),[3],50%
same,Total Cell Count,[3],207
same,Population Apoptotic (%),[4],70%
same,Population Fragmented Nuclei (%),[4],16%
same,Population Healthy Nuclei (%),[4],32%
same,Population Hoechst High Intensity Objects (%),[4],8%
same,Population Membrane Permeable-Phenotype (%),[4],90%
same,Population Mitochondria Different-Phenotype (%),[4],95%
same,Population Mitotic Cells (%),[4],29%
same,Population Normal (%),[4],91%
same,Population Pyknosed Nuclei (%),[4],50%
same,Population Tubulin-Different-Phenotype (%),[4],100%
same,Total Cell Count,[4],60
same,Population Apoptotic (%),[5],35%
same,Population Fragmented Nuclei (%),[5],7%
same,Population Healthy Nuclei (%),[5],77%
same,Population Hoechst High Intensity Objects (%),[5],5%
same,Population Membrane Permeable-Phenotype (%),[5],6%
same,Population Mitochondria Different-Phenotype (%),[5],75%
same,Population Mitotic Cells (%),[5],64%
same,Population Normal (%),[5],94%
same,Population Pyknosed Nuclei (%),[5],14%
same,Population Tubulin-Different-Phenotype (%),[5],68%
same,Total Cell Count,[5],131
same,Population Apoptotic (%),[6],62%
same,Population Fragmented Nuclei (%),[6],11%
same,Population Healthy Nuclei (%),[6],75%
same,Population Hoechst High Intensity Objects (%),[6],3%
same,Population Membrane Permeable-Phenotype (%),[6],2%
same,Population Mitochondria Different-Phenotype (%),[6],78%
same,Population Mitotic Cells (%),[6],37%
same,Population Normal (%),[6],96%
same,Population Pyknosed Nuclei (%),[6],13%
same,Population Tubulin-Different-Phenotype (%),[6],28%
same,Total Cell Count,[6],66
same,Population Apoptotic (%),[7],86%
same,Population Fragmented Nuclei (%),[7],33%
same,Population Healthy Nuclei (%),[7],2%
same,Population Hoechst High Intensity Objects (%),[7],15%
same,Population Membrane Permeable-Phenotype (%),[7],66%
same,Population Mitochondria Different-Phenotype (%),[7],66%
same,Population Mitotic Cells (%),[7],13%
same,Population Normal (%),[7],84%
same,Population Pyknosed Nuclei (%),[7],63%
same,Population Tubulin-Different-Phenotype (%),[7],66%
same,Total Cell Count,[7],200
same,Population Apoptotic (%),[8],93%
same,Population Fragmented Nuclei (%),[8],24%
same,Population Healthy Nuclei (%),[8],3%
same,Population Hoechst High Intensity Objects (%),[8],7%
same,Population Membrane Permeable-Phenotype (%),[8],50%
same,Population Mitochondria Different-Phenotype (%),[8],50%
same,Population Mitotic Cells (%),[8],6%
same,Population Normal (%),[8],92%
same,Population Pyknosed Nuclei (%),[8],72%
same,Population Tubulin-Different-Phenotype (%),[8],50%
same,Total Cell Count,[8],63
same,Population Apoptotic (%),[9],48%
same,Population Fragmented Nuclei (%),[9],8%
same,Population Healthy Nuclei (%),[9],75%
same,Population Hoechst High Intensity Objects (%),[9],1%
same,Population Membrane Permeable-Phenotype (%),[9],3%
same,Population Mitochondria Different-Phenotype (%),[9],47%
same,Population Mitotic Cells (%),[9],51%
same,Population Normal (%),[9],98%
same,Population Pyknosed Nuclei (%),[9],15%
same,Population Tubulin-Different-Phenotype (%),[9],32%
same,Total Cell Count,[9],127
same,Population Apoptotic (%),[10],54%
same,Population Fragmented Nuclei (%),[10],11%
same,Population Healthy Nuclei (%),[10],73%
same,Population Hoechst High Intensity Objects (%),[10],5%
same,Population Membrane Permeable-Phenotype (%),[10],5%
same,Population Mitochondria Different-Phenotype (%),[10],41%
same,Population Mitotic Cells (%),[10],45%
same,Population Normal (%),[10],95%
same,Population Pyknosed Nuclei (%),[10],14%
same,Population Tubulin-Different-Phenotype (%),[10],16%
same,Total Cell Count,[10],73
same,Population Apoptotic (%),[11],83%
same,Population Fragmented Nuclei (%),[11],30%
same,Population Healthy Nuclei (%),[11],3%
same,Population Hoechst High Intensity Objects (%),[11],20%
same,Population Membrane Permeable-Phenotype (%),[11],75%
same,Population Mitochondria Different-Phenotype (%),[11],75%
same,Population Mitotic Cells (%),[11],16%
same,Population Normal (%),[11],79%
same,Population Pyknosed Nuclei (%),[11],65%
same,Population Tubulin-Different-Phenotype (%),[11],75%
same,Total Cell Count,[11],270
same,Population Apoptotic (%),[12],96%
same,Population Fragmented Nuclei (%),[12],33%
same,Population Healthy Nuclei (%),[12],12%
same,Population Hoechst High Intensity Objects (%),[12],17%
same,Population Membrane Permeable-Phenotype (%),[12],100%
same,Population Mitochondria Different-Phenotype (%),[12],100%
same,Population Mitotic Cells (%),[12],3%
same,Population Normal (%),[12],82%
same,Population Pyknosed Nuclei (%),[12],54%
same,Population Tubulin-Different-Phenotype (%),[12],100%
same,Total Cell Count,[12],80
